Laboratory results published in ChEMBL document CHEMBL3352207, “Kinase domain inhibition of leucine rich repeat kinase 2 (LRRK2) using a [1,2,4]triazolo[4,3-b]pyridazine scaffold” (Bioorg Med Chem Lett, 2014).

Tests used:
[1] = Ratio of drug level in kidney to plasma of LRRK2 G2019S transgenic mouse kidney at 30 to 300 mg/kg/day; conditions: kidney and plasma
[2] = AUC (0 to 24 hrs) in mouse at 30 mg/kg/day, po for 14 days; type: ADME, organism-based; design: dose 30 mg/kg/day, time < 24 hr, route oral; conditions: plasma
How it was run: (§1)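 Mice were dosed orally at 0, 30 and 300 mg/kg/day for 14 days, 5 males per dose group, in a PK/PD study.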

[3] = Ratio of AUC (0 to tlast) in brain to plasma of rat at 10 mg/kg; type: ADME, organism-based; design: dose 10 mg/kg; conditions: brain and plasma
[4] = Cmax in mouse at 30 mg/kg/day, po for 14 days; type: ADME, organism-based; design: dose 30 mg/kg/day, route oral; conditions: in vivo
How it was run: as §1

[5] = Cmax in mouse at 300 mg/kg/day, po for 14 days; type: ADME, organism-based; design: dose 300 mg/kg/day, route oral; conditions: in vivo
How it was run: as §1

[6] = AUC (0 to 24 hrs) in mouse at 300 mg/kg/day, po for 14 days; type: ADME, organism-based; design: time < 24 hr, dose 300 mg/kg/day, route oral; conditions: plasma
How it was run: as §1

Kp [1]: 2 | AUC at 24 h [2]: 350 ng·h/mL | Kp [3]: 0.14 | Cmax [4]: 200 ng/mL | Cmax [5]: 12900 ng/mL | AUC at 24 h [6]: 20900 ng·h/mL
Structure (SMILES): COc1ccc(OC)c(Sc2ccc3nnc(-c4cnn(C)c4)n3n2)c1
